Measurements reported in paper PMC2151523 (The Journal of General Physiology, 2006).
Where “and” joins values, the source holds several entries; their conditions need not be identical. Equal entries are not always repeated. Where two headings read alike, the source gives them in different places.

Key:
[1] = molecular target: T1, bovine rod CNGA1 channels (Bos taurus, UniProt Q00194); type: biochemical; settings: for δ (Woodhull fit, best-fit): four blockers in the same patch (Fig. 4 C)
T1 sequence (Q00194 1-690): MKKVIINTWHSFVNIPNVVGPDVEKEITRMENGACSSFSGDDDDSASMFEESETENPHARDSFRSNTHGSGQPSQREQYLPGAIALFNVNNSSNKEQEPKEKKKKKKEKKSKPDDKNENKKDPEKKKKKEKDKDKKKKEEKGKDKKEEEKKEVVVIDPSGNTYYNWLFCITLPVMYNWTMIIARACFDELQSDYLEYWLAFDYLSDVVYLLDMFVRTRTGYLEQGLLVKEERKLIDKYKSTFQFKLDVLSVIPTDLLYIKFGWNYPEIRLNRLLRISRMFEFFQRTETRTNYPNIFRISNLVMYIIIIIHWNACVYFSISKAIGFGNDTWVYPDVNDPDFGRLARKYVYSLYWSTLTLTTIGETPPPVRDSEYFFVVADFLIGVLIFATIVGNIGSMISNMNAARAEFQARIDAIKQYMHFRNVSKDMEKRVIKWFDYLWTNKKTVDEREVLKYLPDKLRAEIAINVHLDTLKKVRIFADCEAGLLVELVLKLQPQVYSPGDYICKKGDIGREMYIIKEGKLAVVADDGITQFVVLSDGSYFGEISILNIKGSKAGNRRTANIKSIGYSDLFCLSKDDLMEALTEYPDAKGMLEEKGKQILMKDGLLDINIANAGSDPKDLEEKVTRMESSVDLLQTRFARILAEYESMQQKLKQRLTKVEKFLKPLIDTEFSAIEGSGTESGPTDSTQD
Procedure, shortened: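 Inside-out patches from HEK293 cells expressing bovine rod CNGA1. Bath and pipette solution: 160 mM NaCl, 1 mM EGTA, 1 mM EDTA, 10 mM HEPES, pH 7.4. Currents were elicited with 1 mM cGMP by steps from −80 to +80 mV in 20 mV increments from a 0 mV holding potential. Records without cGMP were subtracted, and blocker was added to the bath. Block was read 10–40 s after exchange, at the end of the +80 mV pulse. KD and n came from a Hill fit. δ came from Woodhull fits of per-voltage KD and was averaged over 10 patches. Comparisons were made in the same patch and bracketed by controls.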

[2] = system: 391C cysteine-less CNGA1 channels; type: biochemical, bovine; settings: for modification rate open state versus closed state: average rates (Fig. 11 D)
Procedure, shortened: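 391C channels were expressed in Xenopus oocytes and recorded 3–5 d after cRNA injection. Solutions contained 120 mM NaCl, 1 mM EGTA, 1 mM EDTA, 10 mM HEPES, pH 7.4. MTS reagent was applied for 2 s at 0 mV, with 2 mM cGMP (open state) or without it (closed state). Current was then monitored by a 50-ms step to +80 mV in 2 mM cGMP. Each value is the mean of at least three experiments.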

CNGA1 channels [3] = settings: ref Flynn and Zagotta, 2001; cited from earlier work
391C CNGA1 channels = assay: Cd2+ inhibition in the closed state and its slowing by blocker; type: biochemical, bovine
CNGA1 channels [4] = settings: cited from earlier work
CNGA1 channel = molecular target: T2, CNGA1 channel (Bos taurus, UniProt Q00194); assay: Single channel recordings of blockade, inside-out patches; type: biochemical, bovine; settings: +70 mV, 2 mM cGMP
T2 sequence (Q00194 1-690): T1 sequence (Q00194 1-690)
Procedure, shortened: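 Single-channel recordings were made in inside-out patches with 7–10 MΩ pipettes at +70 mV with saturating 2 mM cGMP. Signals were sampled at 20 kHz, Bessel-filtered at 5 kHz, then digitally filtered at 2 kHz. Amplitude histograms (40 s of record) were fitted with two Gaussians. Open dwell-time distributions were fitted with two exponentials. τ2 was normalised to its blocker-free value, and its dose response was fitted with a Hill equation.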

Kv channels = settings: cysteine at valine of PVP region; ref Liu et al., 1997; cited from earlier work
[5] = read-out: average KD0, 0 mV, average of several patches
[6] = 500 μM reagent, estimated from τ

**Q.** With `CCC[N+](CC)(CC)CC` [C3-TEA] as the molecule, how does the “average δ” value ([1]; average of several patches) read?
**A.** The value was −0.40 ± 0.08.

**Q.** What about the Kd [1, 5] of the same molecule?
**A.** The Kd was 31 mM.

**Q.** What does the source list for `CC[N+](CC)(CC)CCCSS(C)(=O)=O` [MTS-PtrEA]?
**A.** time constant τ of modification, open state ([2]; 500 μM reagent, 2 mM cGMP): 5.7 ± 0.3 s; time constant τ of modification, closed state ([2]; 500 μM reagent, absence of cGMP): 27 ± 1 s; modification rate, closed state [2, 6]: 74 M⁻¹ s⁻¹; modification rate, open state [2, 6]: 351 M⁻¹ s⁻¹; modification rate open state versus closed state [2]: three to seven

**Q.** For `CC[N+](CC)(CC)CCSS(C)(=O)=O` [MTSTEA], which “modification rate open state versus closed state” value [2] is on record?
**A.** The value was “three to seven”.

**Q.** With `CS(=O)(=O)SCCN` [MTSEA, amino ethyl-MTS] as the molecule, how does the “modification rates in both closed and open state” value (CNGA1 channels [3]) read?
**A.** The value was 10^3–10^4 M^−1s^−1.

**Q.** What does the source list for `CCCCCCCC[N+](CC)(CC)CC` [C8-TEA]?
**A.** δ (Woodhull fit, best-fit) ([1]; 1 mM cGMP): −0.44 ± 0.02; Kd [1, 5]: 0.9 ± 0.2 mM

**Q.** With `[Cl][Cd][Cl]` [Cd^2+, CdCl2] as the molecule, how does the “time constant τ of current inhibition by Cd2+, closed state” value (391C CNGA1 channels; 6 μM Cd2+, no cGMP, no blocker) read?
**A.** Its value is 2.64 ± 0.08 s.

**Q.** What about the “effect on cysteine-less wild-type channels” value (391C CNGA1 channels; 50 μM Cd2+, unpublished data) of the same molecule?
**A.** The value was “no effect”.

**Q.** What about the “recovery of current inhibition” value (391C CNGA1 channels; unpublished data) of the same molecule?
**A.** The value was 20–40%.

**Q.** And the “time course τ of recovery of current inhibition” value (391C CNGA1 channels; unpublished data)?
**A.** The value was ~100 s.

**Q.** For `CCCCCC[N+](CC)(CC)CC` [C6-TEA, hexyltriethylammonium], which “average δ” value ([1]; average of several patches) is on record?
**A.** The value was −0.48 ± 0.02.

**Q.** And the “δ (Woodhull fit, best-fit)” value ([1]; 1 mM cGMP)?
**A.** Its value is −0.53 ± 0.02.

**Q.** What about the Kd [1, 5] of the same molecule?
**A.** Its Kd is 5 mM.

**Q.** For `Cc1cc(N)c2ccccc2[n+]1CCCCCCCCCC[n+]1c(C)cc(N)c2ccccc21` [dequalinium], which “apparent affinity for closed channels compared with open channels” value (CNGA1 channels [4]; ref Rosenbaum et al., 2004) is on record?
**A.** The value was “three- to fivefold”.

**Q.** For `CC[N+](CC)(CC)CC` [TEA, tetraethylammonium], which reduction in current ([1]; 5 mM blocker, +80 mV, 1 mM cGMP) is on record?
**A.** Its reduction in current is ~35%.

**Q.** What about the “average δ” value ([1]; average of several patches) of the same molecule?
**A.** The value was −0.31 ± 0.04.

**Q.** And the Kd [1, 5]?
**A.** The Kd was 35 mM.

**Q.** Which results are given for `CCCC[N+](CC)(CC)CC` [C4-TEA]?
**A.** average δ ([1]; average of several patches): −0.40 ± 0.03; δ (Woodhull fit, best-fit) ([1]; 1 mM cGMP): −0.45 ± 0.02; Kd [1, 5]: 11 mM

**Q.** With `CCCCNc1ccc(C(=O)OCCN(C)C)cc1` [Tetracaine, tetracaine] as the molecule, how does the “apparent affinity in the closed state compared with the open state” value (CNGA1 channels [4]; ref Fodor et al., 1997b, Ghatpande et al., 2003) read?
**A.** Its value is ~10^3 times higher.

**Q.** Which “amplitude for the open state” value (CNGA1 channel; 5 μM blocker) does the source give for `CCCCCCCCCC[N+](CC)(CC)CC` [C10-TEA, decyltriethyl ammonium] here?
**A.** The value was 2.317 ± 0.002 pA.

**Q.** What about the “area of the nonconductive level in current histogram” value (CNGA1 channel; 5 μM blocker, 5% without blocker) of the same molecule?
**A.** Its value is 26%.

**Q.** What about the “area of the open state in amplitude histogram” value (CNGA1 channel; 5 μM blocker, 95% without blocker) of the same molecule?
**A.** Its value is 74%.

**Q.** What about the “open dwell-time fraction A1” value (CNGA1 channel; 25 μM blocker) of the same molecule?
**A.** The value was 0.19.

**Q.** What about the “open dwell-time fraction A2” value (CNGA1 channel; 25 μM blocker) of the same molecule?
**A.** The value was 0.81.

**Q.** And the “open dwell-time fast component τ1” value (CNGA1 channel; 25 μM blocker, 0.7 ms in control)?
**A.** Its value is ~0.7 ms and 0.6 ms.

**Q.** What about the “apparent mean open time of the main (slow) component, τ2” value (CNGA1 channel; 25 μM blocker, 12.2 ms in control) of the same molecule?
**A.** Its value is 3.74 ms and 3.7 ms.

**Q.** What about the “extent of blockade at subsaturating versus saturating cGMP” value ([1]; 5 μM blocker, +80 mV) of the same molecule?
**A.** The value was “Blockade was larger at subsaturating levels of cGMP”.

**Q.** What about the “blockade levels under saturating cGMP, cIMP or cAMP” value ([1]; 15 μM blocker, +80 mV, 16 mM agonist) of the same molecule?
**A.** Its value is “Blockade levels were larger for cIMP and cAMP”.

**Q.** And the Hill coefficient n ([1]; +80 mV, 1 mM cGMP, one patch (Fig. 2 A))?
**A.** The Hill coefficient n was 1.19 ± 0.04.

**Q.** What about the “δ (Woodhull fit, best-fit)” value ([1]; 1 mM cGMP) of the same molecule?
**A.** The value was −0.44 ± 0.01.

**Q.** And the Kd [1, 5]?
**A.** Its Kd is 0.05 ± 0.01 mM.

**Q.** And the Kd ([1]; read-out: average KDc, four different patches)?
**A.** The Kd was 0.0023 ± 0.0006 mM.

**Q.** For `C[N+](C)(C)CCSS(C)(=O)=O` [MTSET, trimethylammonium ethyl-MTS], which “modification rate in the closed state” value (Kv channels) is on record?
**A.** Its value is 1 M⁻¹ s⁻¹.

**Q.** What about the “state-dependent accessibility (modification rate)” value (Kv channels) of the same molecule?
**A.** The value was ~10^6 M^−1s^−1.

**Q.** Which “difference in apparent affinity as compared with C10-TEA” value ([1]; 50 μM, +80 mV, 1 mM cGMP) does the source give for `CCCCCCCCCC[N+](C)(C)C` [C10-TMA, decyl-trimethyl ammonium] here?
**A.** Its value is 1.8 fold.
